ChEMBL document CHEMBL3526081 (Drug Metab Dispos, 2011)

Test system: Liver microsome
Assay: Retention time in Sprague-Dawley rat liver microsomes treated with 100 uM cinobufagin at 37 degC after 30 mins by UFLC-DAD-ESI-MS analysis
Assay type: ADME
Conditions: 0.5 h
Procedure, shortened: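 Male Sprague-Dawley rat microsomes (0.3 mg/ml) were incubated with CB (100 µM) at 37°C for 30 min, with and without NADPH-generating system. Separation was on an ODS column at 40°C using an acetonitrile/0.5% formic acid water gradient at 0.4 ml/min, with DAD detection at 294 nm plus ESI-MS.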

| Compound | Retention_time [min] |
| --- | --- |
| CC(=O)O[C@H]1[C@H]2O[C@]23[C@@H]2CC[C@@H]4C[C@H](O)CC[C@]4(C)[C@H]2CC[C@]3(C)[C@H]1c1ccc(=O)oc1 | 10.59 |
| C[C@]12CC[C@@H](O)C[C@H]1CC[C@@H]1[C@@H]2CC[C@]2(C)[C@@H](c3ccc(=O)oc3)[C@@H](O)[C@H]3O[C@]132 | 8.32 |
| C[C@]12CC[C@H](O)C[C@H]1CC[C@@H]1[C@@H]2CC[C@]2(C)[C@@H](c3ccc(=O)oc3)[C@@H](O)[C@H]3O[C@]132 [DESACETYLCINOBUFAGIN] | 6.95 |
